Measured values collected from several papers.
Protocols differ between the studies behind these lines. pIC50: −log10 of the molar value.
Cell line: HepG2
Observed: cell growth or viability

N=C(N/N=C/c1ccccc1)N/N=C/c1ccccc1F
pIC50 (resazurin; 24 h): 4.22

COC1=CC(c2ccc[nH]2)=NC1=Cc1ccc(CCCCCCCCCCCO)[nH]1
pIC50: 4.94

CC(=O)OC1c2c(ccc3ccc(=O)oc23)OC(C)(C)C1OC(=O)C(C)(O)C(C)O (stereo not drawn)
pIC50 (WST-1): 4.61

OC(c1cc(C(F)(F)F)nc2c(C(F)(F)F)cccc12)C1CCCCN1 (stereo not drawn)
pIC50: 4.96

CCCCCCCCCCCCCCCCOP(=O)([O-])OCC[N+](C)(C)C
CC50 (MTS; 24 h): > 20 µM

COC1=CC(c2ccc[nH]2)=NC1=Cc1ccc(CCCCCCCCCCCCO)[nH]1
pIC50: 5.21

COc1ccc2cc3[n+](cc2c1OC)CCc1cc2c(cc1-3)OCO2
viability (10 µM; 24 h): 102%

CNc1cccc2cc(C(=O)Nc3ccc(C(=O)O)cc3)c(=O)[nH]c12
cell death (CCK-8; 10 µM; 48 h): 1.5%

CC1(C)CC[C@]2(C)CC[C@]3(C)[C@H]4CC=C5[C@@H](CC[C@H](O)C5(C)C)[C@]4(C)CC[C@@]3(C)[C@@H]2C1
pIC50 (WST-1): 4.29

COc1ccc2c(c1)c1c(n2CO)CN2CCc3cc(OC)c(OCC(F)(F)F)cc3C2C1 (stereo not drawn)
viability (10 µM; 24 h): 96.6%

Cc1[nH]c2ccccc2c(=O)c1-c1ccc(Oc2ccc(OC(F)(F)F)cc2)nc1
pIC50 (resazurin): < 5.00

COc1ccc2c(c1)c1c(n2CO)CN2CCc3cc(OCc4ccccc4)c(OC)cc3C2C1 (stereo not drawn)
viability (10 µM; 24 h): 111%

COc1cccc2c1C(=O)c1c(O)c3c(c(O)c1C2=O)C[C@@](O)(C(=O)CO)C[C@@H]3O[C@H]1C[C@H](N)[C@H](O)[C@H](C)O1
viability (MTT; 25 µM; 48 h): 31.4%

CNc1cccc2cc(C(=O)NCc3ccc(C(=O)O)cc3)c(=O)[nH]c12
cell death (CCK-8; 10 µM; 48 h): 6.1%

COc1ccc2c(c1)c1c(n2CO)CN2CCc3cc(OC)c(OCc4ccc(F)cc4)cc3C2C1 (stereo not drawn)
viability (5 µM; 24 h): 104%

COC1=CC(c2cccn2C)=NC1=Cc1ccc(CCCCCCCCCC(C)O)[nH]1 (stereo not drawn)
pIC50: < 4.00

COc1cc2[nH]c(C)c(-c3ccc(Oc4ccc(C(F)(F)F)cn4)cc3)c(=O)c2cc1Cl
pIC50 (resazurin): < 5.00

CCCCCCn1c(-c2cccc(Cl)c2)n[nH]c1=S
viability (resazurin; 1 µM; 24 h): 87%

COc1cc2[nH]c(C)c(-c3ccc(Oc4cccc(OC(F)(F)F)c4)cc3)c(=O)c2cc1Cl
pIC50 (resazurin): < 5.00

CNc1cccc2cc(C(=O)NCCc3cccc(C(=O)O)c3)c(=O)[nH]c12
cell death (CCK-8; 10 µM; 48 h): 5.9%

COc1ccc(-c2nc3ncccn3c2NC(C)(C)CC(C)(C)C)cc1O
viability (MTT; 25 µM; 48 h): 77.7%

COc1cc2c(cc1OCc1ccccc1F)C1Cc3c(n(CO)c4ccccc34)CN1CC2 (stereo not drawn)
viability (5 µM; 24 h): 119%

COc1cc2[nH]c(C)c(-c3ccc(Oc4ccc(C(F)(F)F)cc4)cc3)c(=O)c2cc1Cl
pIC50 (resazurin): < 5.00

COc1ccc(CCN2CCC(Nc3nc4ccccc4n3Cc3ccc(F)cc3)CC2)cc1
viability (resazurin; 1 µM; 24 h): 113%
